Data: ChEMBL document CHEMBL3580657, “Design and Evaluation of 3-(Benzylthio)benzamide Derivatives as Potent and Selective SIRT2 Inhibitors” (ACS Med Chem Lett, 2015)
Activity calls are given as the source filed them. The calls are words filed in the database; no cut-off is given here.

How the values were obtained:
[1] = molecular target: T1, NAD-dependent protein deacetylase sirtuin-2 (Homo sapiens) (UniProt Q8IXJ6); experiment: Inhibition of SIRT2 (unknown origin) at 10 uM by Flour-de-Lys fluorescent biochemical assay
T1 sequence (whole entry): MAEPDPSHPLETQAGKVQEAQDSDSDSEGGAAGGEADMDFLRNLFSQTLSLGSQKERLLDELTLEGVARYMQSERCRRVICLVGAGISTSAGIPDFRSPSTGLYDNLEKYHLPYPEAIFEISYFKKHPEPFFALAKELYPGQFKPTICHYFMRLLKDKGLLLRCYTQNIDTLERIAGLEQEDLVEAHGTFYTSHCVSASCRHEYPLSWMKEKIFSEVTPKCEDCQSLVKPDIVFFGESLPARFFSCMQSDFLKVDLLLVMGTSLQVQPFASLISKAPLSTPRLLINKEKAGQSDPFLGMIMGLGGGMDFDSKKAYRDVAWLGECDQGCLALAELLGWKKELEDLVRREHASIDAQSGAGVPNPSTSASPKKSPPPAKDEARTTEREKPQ
How it was run: (§1)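 Biochemical sirtuin deacetylation assays (SIRT1, SIRT2, SIRT3) run as in earlier work. Single 10 μM dose in triplicate. Primary screen was SIRT2, with SIRT1 and SIRT3 as counter-screens. A reference compound was included with each assay.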

[2] = molecular target: T2, NAD-dependent protein deacetylase sirtuin-2 (Homo sapiens, UniProt Q8IXJ6); experiment: Inhibition of SIRT2 (unknown origin) by Flour-de-Lys fluorescent biochemical assay
T2 sequence (Q8IXJ6 whole entry): T1 sequence (whole entry)

[3] = molecular target: T3, NAD-dependent protein deacetylase sirtuin-3, mitochondrial (Homo sapiens) (UniProt Q9NTG7); experiment: Inhibition of SIRT3 (unknown origin) at 10 uM by Flour-de-Lys fluorescent biochemical assay; how it was run: as §1
T3 sequence (whole entry): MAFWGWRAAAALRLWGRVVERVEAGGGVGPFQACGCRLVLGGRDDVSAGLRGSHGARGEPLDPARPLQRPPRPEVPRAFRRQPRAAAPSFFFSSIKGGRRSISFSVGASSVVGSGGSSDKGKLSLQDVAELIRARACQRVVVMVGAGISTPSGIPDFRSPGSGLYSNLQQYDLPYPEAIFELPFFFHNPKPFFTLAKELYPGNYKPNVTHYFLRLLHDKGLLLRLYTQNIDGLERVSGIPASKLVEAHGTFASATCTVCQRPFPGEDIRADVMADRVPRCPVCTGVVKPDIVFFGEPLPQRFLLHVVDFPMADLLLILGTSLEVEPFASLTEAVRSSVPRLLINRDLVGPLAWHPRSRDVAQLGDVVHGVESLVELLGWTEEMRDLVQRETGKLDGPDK

[4] = molecular target: T4, NAD-dependent protein deacetylase sirtuin-2 (Rattus norvegicus) (UniProt Q5RJQ4); experiment: Inhibition of SIRT2 in rat ST14A cells assessed as increase in alpha-tubulin K40 acetylation at 0.5 to 50 uM incubated for 6 hrs by SDS-PAGE and Western blotting method; format: cell-based
T4 sequence (whole entry): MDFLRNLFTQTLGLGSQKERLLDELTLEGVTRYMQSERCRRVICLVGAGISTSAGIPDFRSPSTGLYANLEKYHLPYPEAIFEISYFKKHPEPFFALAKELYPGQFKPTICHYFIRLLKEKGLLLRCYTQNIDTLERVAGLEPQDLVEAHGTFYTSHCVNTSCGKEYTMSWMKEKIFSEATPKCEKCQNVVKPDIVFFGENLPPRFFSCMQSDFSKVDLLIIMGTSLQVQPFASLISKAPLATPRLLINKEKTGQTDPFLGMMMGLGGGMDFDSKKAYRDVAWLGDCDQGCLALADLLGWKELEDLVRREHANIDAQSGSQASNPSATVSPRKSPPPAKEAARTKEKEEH
How it was run: (§2)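 Cells were treated with compound for 6 h across 0.5–50 μM. Extracts were resolved by SDS-PAGE and immunoblotted with an antibody to acetyl-K40 α-tubulin, with GAPDH as loading control. In ST14A, signal was normalized to GAPDH and quantified from blots.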

[5] = molecular target: T5, NAD-dependent protein deacetylase sirtuin-1 (Homo sapiens) (UniProt Q96EB6); experiment: Inhibition of SIRT1 (unknown origin) at 10 uM by Flour-de-Lys fluorescent biochemical assay; how it was run: as §1
T5 sequence (whole entry): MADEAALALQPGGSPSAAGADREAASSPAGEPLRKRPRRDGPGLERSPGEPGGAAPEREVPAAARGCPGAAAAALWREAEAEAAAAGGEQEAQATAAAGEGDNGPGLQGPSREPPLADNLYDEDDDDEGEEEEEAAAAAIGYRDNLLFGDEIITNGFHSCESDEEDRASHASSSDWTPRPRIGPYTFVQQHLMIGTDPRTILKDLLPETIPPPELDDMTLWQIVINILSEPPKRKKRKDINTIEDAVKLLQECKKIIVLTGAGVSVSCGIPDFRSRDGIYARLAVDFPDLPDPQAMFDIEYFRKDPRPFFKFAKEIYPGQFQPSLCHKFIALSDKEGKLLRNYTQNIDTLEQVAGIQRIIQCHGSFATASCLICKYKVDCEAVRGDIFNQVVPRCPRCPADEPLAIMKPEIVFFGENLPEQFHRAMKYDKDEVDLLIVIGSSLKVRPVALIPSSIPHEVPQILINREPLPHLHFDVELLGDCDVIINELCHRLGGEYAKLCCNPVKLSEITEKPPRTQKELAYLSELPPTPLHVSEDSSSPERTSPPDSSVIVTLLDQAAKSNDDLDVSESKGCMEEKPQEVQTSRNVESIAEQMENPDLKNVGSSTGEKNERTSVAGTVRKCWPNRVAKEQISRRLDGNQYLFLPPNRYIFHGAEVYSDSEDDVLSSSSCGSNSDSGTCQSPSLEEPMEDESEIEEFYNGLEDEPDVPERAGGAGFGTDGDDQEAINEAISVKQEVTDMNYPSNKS

[6] = Toxicity in rat PC12 cells expressing inducible HD103Q-EGFP fusion fragment of huntingtin mutant assessed as effect on cell density at 5 uM by phase contrast microscopy; format: cell-based; settings: pc-12, 5 µM
[7] = molecular target: T4, NAD-dependent protein deacetylase sirtuin-2 (Rattus norvegicus); experiment: Inhibition of SIRT2 in rat PC12 cells expressing inducible HD103Q-EGFP fusion fragment of huntingtin mutant assessed as reduction in number and size of fluorescent polyQ inclusions at 5 uM treated simultaneously with 2.5 uM ecdysone-inducible gene inducer muristerone A for 24 hrs by fluorescence microscopy; format: cell-based; settings: PC-12
How it was run: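 PC12 cells carrying inducible HD103Q-EGFP huntingtin fragment were induced with 2.5 μM muristerone A for 24 h, simultaneous with compound at 25, 10 or 5 μM. PolyQ aggregation was scored by epifluorescence microscopy as number and size of fluorescent inclusions.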

[8] = molecular target: T4, NAD-dependent protein deacetylase sirtuin-2 (Rattus norvegicus); experiment: Inhibition of SIRT2 in rat ST14A cells assessed as increase in alpha-tubulin K40 acetylation at 25 uM incubated for 6 hrs by SDS-PAGE and Western blotting method; format: cell-based; how it was run: as §2

**Q.** For `O=C(Nc1ccc(Cl)nn1)c1cccc(S(=O)(=O)Cc2ccc(Cl)cc2)c1`, which inhibition [1] is on record?
**A.** Its inhibition is 0%.

**Q.** Which IC50 [2] does the source give for `N#Cc1ccc(NC(=O)c2cccc(S(=O)(=O)Nc3ccc(Cl)cn3)c2)cc1` here?
**A.** The IC50 was “Not Active”.

**Q.** Which inhibition [3] does the source give for `C[S+]([O-])c1ccc(NC(=O)c2cccc(SCc3ccc(Cl)cc3)c2)cc1` (stereo not drawn) here?
**A.** Its inhibition is 8%.

**Q.** What about the IC50 ([2]; read-out: IC50) of the same compound?
**A.** The IC50 was 8.4 µM.

**Q.** And the inhibition [4]?
**A.** Its inhibition is “Dose-dependent effect”.

**Q.** And the inhibition [1]?
**A.** The inhibition was 60%.

**Q.** And the inhibition [5]?
**A.** The inhibition was 10%.

**Q.** For `CC(=O)c1ccc(NC(=O)c2cccc(S(=O)(=O)Cc3ccc(Cl)cc3)c2)cc1`, which inhibition [1] is on record?
**A.** The inhibition was 23%.

**Q.** With `COc1ccc(C[S+]([O-])c2cccc(C(=O)Nc3ccc(C#N)cc3)c2)cc1` (stereo not drawn) as the compound, how does the inhibition [1] read?
**A.** The inhibition was 21%.

**Q.** With `CSc1ccc(CSc2cccc(C(=O)Nc3ccc(C#N)cc3)c2)cc1` as the compound, how does the Activity [6] read?
**A.** Its Activity is “Non-toxic”.

**Q.** And the inhibition [7]?
**A.** Its inhibition is “Active”.

**Q.** And the inhibition [3]?
**A.** The inhibition was 0%.

**Q.** And the IC50 ([2]; read-out: IC50)?
**A.** Its IC50 is 2.4 µM.

**Q.** And the inhibition [8]?
**A.** The inhibition was “Active”.

**Q.** And the inhibition [1]?
**A.** Its inhibition is 83%.

**Q.** What about the inhibition [5] of the same compound?
**A.** Its inhibition is 3%.

**Q.** Which inhibition [1] does the source give for `CS(=O)(=O)c1ccc(NC(=O)c2cccc([S+]([O-])Cc3ccc(Cl)cc3)c2)cc1` (stereo not drawn) here?
**A.** Its inhibition is 18%.

**Q.** Which inhibition [3] does the source give for `N#Cc1ccc(NC(=O)c2cccc([S+]([O-])Cc3ccc(Cl)cc3)c2)cc1` (stereo not drawn) here?
**A.** The inhibition was 11%.

**Q.** What about the IC50 ([2]; read-out: IC50) of the same compound?
**A.** The IC50 was 7.1 µM.

**Q.** What about the inhibition [1] of the same compound?
**A.** Its inhibition is 47%.

**Q.** What about the inhibition [5] of the same compound?
**A.** The inhibition was 12%.

**Q.** What does the source list for `COc1ccc(CS(=O)(=O)c2cccc(C(=O)Nc3ccc(C#N)cc3)c2)cc1`?
**A.** inhibition [3]: 0%; IC50 ([2]; read-out: IC50): 6.7 µM; inhibition [1]: 50%; inhibition [5]: 3%

**Q.** Which inhibition [1] does the source give for `O=C(Nc1ccc(Cl)cn1)c1cccc(S(=O)(=O)Cc2ccc(Cl)cc2)c1` here?
**A.** Its inhibition is 2%.

**Q.** For `O=C(Nc1ccc(Br)cc1)c1cccc(S(=O)(=O)Cc2ccc(Cl)cc2)c1`, which inhibition [1] is on record?
**A.** Its inhibition is 0%.

**Q.** What does the source list for `N#Cc1ccc(NC(=O)c2cccc(S(=O)(=O)Cc3ccc(Cl)cc3)c2)cc1`?
**A.** inhibition [3]: 0%; IC50 ([2]; read-out: IC50): 4.7 µM; inhibition [1]: 40%; inhibition [5]: 0%

**Q.** With `O=C(Nc1ccc(Cl)cc1)c1cccc(S(=O)(=O)Cc2ccc(Cl)cc2)c1` as the compound, how does the inhibition [1] read?
**A.** The inhibition was 0%.

**Q.** Which inhibition [3] does the source give for `N#Cc1ccc(NC(=O)c2cccc(SCc3ccc(Cl)cc3)c2)cc1` here?
**A.** Its inhibition is 0%.

**Q.** And the IC50 ([2]; read-out: IC50)?
**A.** Its IC50 is 2.9 µM.

**Q.** And the inhibition [1]?
**A.** The inhibition was 81%.

**Q.** And the inhibition [5]?
**A.** Its inhibition is 8%.

**Q.** Which inhibition [1] does the source give for `C[S+]([O-])c1ccc(NC(=O)c2cccc([S+]([O-])Cc3ccc(Cl)cc3)c2)cc1` (stereo not drawn) here?
**A.** Its inhibition is 24%.

**Q.** For `CS(=O)(=O)c1ccc(NC(=O)c2cccc(S(=O)(=O)Cc3ccc(Cl)cc3)c2)cc1`, which inhibition [1] is on record?
**A.** Its inhibition is 17%.
